In ChEMBL document CHEMBL4043273, “Phenotypic Optimization of Urea-Thiophene Carboxamides To Yield Potent, Well Tolerated, and Orally Active Protective Agents against Aminoglycoside-Induced Hearing Loss” (J Med Chem, 2018):
Converted amounts (≈) assume the structure as drawn. The source made the active and inactive calls.

Columns and labels:
Escherichia coli [1] = experiment: Effect on neomycin MBC for Escherichia coli ATCC 25922; format: functional
Pseudomonas aeruginosa [2] = experiment: Effect on neomycin MIC for Pseudomonas aeruginosa 103 ATCC 27853; format: functional
Pseudomonas aeruginosa [3] = experiment: Effect on kanamycin MIC for Pseudomonas aeruginosa 6325; format: functional
Pseudomonas aeruginosa [4] = experiment: Effect on neomycin MIC for Pseudomonas aeruginosa 6160; format: functional
Pseudomonas aeruginosa [5] = experiment: Effect on kanamycin MIC for aminoglycoside-resistant Pseudomonas aeruginosa 6322; format: functional
[6] = tested on: Mycobacterium tuberculosis; experiment: Effect on moxifloxacin-induced antibacterial activity against Mycobacterium tuberculosis in mouse pulmonary tuberculosis model; format: functional
Pseudomonas aeruginosa [7] = experiment: Effect on amikacin MIC for aminoglycoside-resistant Pseudomonas aeruginosa 6322; format: functional
[8] = tested on: Mycobacterium tuberculosis; experiment: Effect on amikacin-induced antibacterial activity against Mycobacterium tuberculosis in mouse pulmonary tuberculosis model; format: functional
Pseudomonas aeruginosa [9] = experiment: Effect on amikacin MIC for Pseudomonas aeruginosa 6471; format: functional
[10] = tested on: Mycobacterium tuberculosis; experiment: Effect on kanamycin-induced antibacterial activity against Mycobacterium tuberculosis in mouse pulmonary tuberculosis model; format: functional
Pseudomonas aeruginosa [11] = experiment: Effect on tobramycin MIC for Pseudomonas aeruginosa 6471; format: functional
Pseudomonas aeruginosa [12] = experiment: Effect on kanamycin MIC for Pseudomonas aeruginosa 6471; format: functional
Pseudomonas aeruginosa [13] = experiment: Effect on neomycin MIC for aminoglycoside-resistant Pseudomonas aeruginosa 6322; format: functional
Pseudomonas aeruginosa [14] = experiment: Effect on tobramycin MIC for aminoglycoside-resistant Pseudomonas aeruginosa 6322; format: functional
Rattus norvegicus [15] = experiment: Protection against amikacin-induced hair cell death in Fischer 344 rat corti at 5 mg/kg/day administered via oral gavage for 12 days followed by recovery without treatment for additional 14 days by immunohistochemical method; format: functional, organism-based
Outline: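 Rats given amikacin 320 mg/kg/day s.c. plus compound 5 mg/kg p.o. daily for 12 days; saline s.c. controls. Cochleae fixed in 4% paraformaldehyde and dissected. Organ of Corti immunostained for myosin 7A (hair cells), Sox2 (supporting-cell nuclei) and neurofilament (neuronal processes). Basal turn imaged by confocal microscopy.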

Rattus norvegicus [16] = experiment: Protection against amikacin-induced hearing loss at 2 to 32 kHz in Fischer 344 rat at 5 mg/kg/day administered via oral gavage for 12 days followed by recovery without treatment for additional 14 days by auditory brain stem response assay; format: functional, organism-based
Outline: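 Male Fischer 344 rats had ABR thresholds measured 1–2 weeks before treatment and 2 weeks after it, under isoflurane, on a heating pad near 37°C, in a sound-attenuating chamber. Amikacin 320 mg/kg/day s.c. for 12 days, with compound 5 mg/kg/day by oral gavage in PEG300:DMA:EtOH:H2O. Groups: amikacin alone or amikacin plus compound.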

Pseudomonas aeruginosa [17] = experiment: Effect on amikacin MIC for Pseudomonas aeruginosa 6325; format: functional
Pseudomonas aeruginosa [18] = experiment: Effect on tobramycin MIC for Pseudomonas aeruginosa 6325; format: functional
Pseudomonas aeruginosa [19] = experiment: Effect on tobramycin MIC for Pseudomonas aeruginosa 103 ATCC 27853; format: functional
Pseudomonas aeruginosa [20] = experiment: Effect on neomycin MIC for Pseudomonas aeruginosa 6325; format: functional
Escherichia coli [21] = experiment: Effect on neomycin MIC for Escherichia coli ATCC 25922; format: functional
Pseudomonas aeruginosa [22] = experiment: Effect on neomycin MIC for Pseudomonas aeruginosa 6471; format: functional
Pseudomonas aeruginosa [23] = experiment: Effect on kanamycin MIC for Pseudomonas aeruginosa 103 ATCC 27853; format: functional
Pseudomonas aeruginosa [24] = experiment: Effect on amikacin MIC for Pseudomonas aeruginosa 6160; format: functional
[25] = tested on: Mycobacterium tuberculosis; experiment: Effect on amikacin MIC for Mycobacterium tuberculosis H37Rv at 1 to 10 uM; format: functional
Pseudomonas aeruginosa [26] = experiment: Effect on amikacin MIC for Pseudomonas aeruginosa 103 ATCC 27853; format: functional
Pseudomonas aeruginosa [27] = experiment: Effect on kanamycin MIC for Pseudomonas aeruginosa 6160; format: functional
Pseudomonas aeruginosa [28] = experiment: Effect on tobramycin MIC for Pseudomonas aeruginosa 6160; format: functional
[29] = Aqueous solubility of compound at pH 7.4; format: physicochemical
Danio rerio [30] = species on record: Danio rerio; experiment: Protection against neomycin-induced hair cell death in AB zebra fish larvae assessed as increase in hair cell survival preincubated for 1 hr followed by neomycin challenge for 1 hr by DASPEI staining-based epifluorescence dissecting microscopic method; format: functional
[31] = (§1) Protein binding in human plasma; format: ADME, cell-free; details: read-out: PPB
HepG2 = experiment: Cytotoxicity against human HepG2 cells assessed as decrease in cell growth after 72 hrs by celltiter glo assay; format: cell-based; details: HepG2, 72 h
[32] = (§2) Oral bioavailability in rat at 25 mg/kg; format: ADME, organism-based; details: in vivo
[33] = (§3) Protein binding in rat plasma; format: ADME, cell-free; details: read-out: PPB
[34] = Drug metabolism assessed as air oxidation; format: physicochemical
[35] = target: Voltage-gated inwardly rectifying potassium channel KCNH2 (Homo sapiens, UniProt Q12809)
Chain of Voltage-gated inwardly rectifying potassium channel KCNH2 (Q12809 whole entry): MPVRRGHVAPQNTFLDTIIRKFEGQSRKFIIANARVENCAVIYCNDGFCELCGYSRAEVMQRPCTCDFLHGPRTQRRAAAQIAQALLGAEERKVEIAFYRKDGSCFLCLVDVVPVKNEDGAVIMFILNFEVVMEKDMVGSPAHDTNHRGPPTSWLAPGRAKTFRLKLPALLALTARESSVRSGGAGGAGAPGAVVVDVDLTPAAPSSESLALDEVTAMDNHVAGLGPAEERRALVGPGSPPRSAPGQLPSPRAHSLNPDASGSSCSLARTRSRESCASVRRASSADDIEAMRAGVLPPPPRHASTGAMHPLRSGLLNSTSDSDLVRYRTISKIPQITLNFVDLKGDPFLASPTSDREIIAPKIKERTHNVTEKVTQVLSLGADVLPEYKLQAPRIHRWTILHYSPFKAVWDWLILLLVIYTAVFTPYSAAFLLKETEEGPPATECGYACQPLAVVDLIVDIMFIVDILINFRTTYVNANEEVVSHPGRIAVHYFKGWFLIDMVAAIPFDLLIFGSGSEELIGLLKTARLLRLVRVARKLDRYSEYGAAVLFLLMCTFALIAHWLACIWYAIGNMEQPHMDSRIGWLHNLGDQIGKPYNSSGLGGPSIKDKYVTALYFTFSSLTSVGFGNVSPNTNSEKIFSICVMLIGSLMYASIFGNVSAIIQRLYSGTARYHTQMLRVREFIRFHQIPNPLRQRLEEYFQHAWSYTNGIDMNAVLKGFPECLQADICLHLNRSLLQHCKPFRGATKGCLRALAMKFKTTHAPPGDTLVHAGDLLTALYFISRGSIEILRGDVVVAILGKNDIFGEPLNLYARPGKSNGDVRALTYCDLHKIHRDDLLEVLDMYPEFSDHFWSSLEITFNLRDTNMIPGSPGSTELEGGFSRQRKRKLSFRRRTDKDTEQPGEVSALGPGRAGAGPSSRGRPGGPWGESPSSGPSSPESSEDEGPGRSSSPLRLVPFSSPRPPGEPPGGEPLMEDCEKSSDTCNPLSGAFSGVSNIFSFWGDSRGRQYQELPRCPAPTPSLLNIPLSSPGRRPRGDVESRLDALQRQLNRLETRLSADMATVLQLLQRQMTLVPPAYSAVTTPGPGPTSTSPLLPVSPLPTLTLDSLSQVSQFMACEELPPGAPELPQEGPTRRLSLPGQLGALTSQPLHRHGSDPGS

[36] = Ratio of IC50 for human ERG expressed in HEK293 cells to HC50 for protection against neomycin-induced hair cell death in AB zebra fish larvae
Rattus norvegicus [37] = experiment: Acute toxicity in rat at 50 mg/kg, iv; format: organism-based; details: in vivo
[38] = (§4) Elimination half life in rat by LC-MS method; format: ADME; details: in vivo, read-out: beta t1/2 (converted)
Rattus norvegicus [39] = experiment: Protection against kanamycin-induced hearing loss at 8 to 32 kHz in Sprague-Dawley rat at 25 mg/kg/day, ip treated for 14 days followed by recovery without treatment for additional 14 days by auditory brain stem response assay; format: functional, organism-based
[40] = Protein binding in plasma; details: read-out: PPB (converted)
Danio rerio [41] = species on record: Danio rerio; experiment: Protection against neomycin-induced hair cell death in AB zebra fish larvae assessed as increase in hair cell survival at 2.8 uM preincubated for 1 hr followed by neomycin challenge for 1 hr by DASPEI staining-based epifluorescence dissecting microscopic method relative to control; format: functional
Outline: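 AB larvae raised at 28.5°C in embryo medium and tested at 5-7 dpf, ten fish per basket. Pretreatment with compound for 1 h at 1.56–25 µM (halved further if the lowest dose protected), then compound plus 200 µM neomycin for 1 h. After rinsing, 0.05% DASPEI stain for 15 min and MS222 anaesthesia. Ten neuromasts per fish scored 0–2 under epifluorescence, normalised to untreated fish as % survival; HC50 linearly interpolated.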

Cytochrome P450 3A4 = Cytochrome P450 3A4 (Homo sapiens, UniProt P08684); experiment: Inhibition of CYP3A4 (unknown origin); format: ADME
Chain of Cytochrome P450 3A4 (P08684 whole entry): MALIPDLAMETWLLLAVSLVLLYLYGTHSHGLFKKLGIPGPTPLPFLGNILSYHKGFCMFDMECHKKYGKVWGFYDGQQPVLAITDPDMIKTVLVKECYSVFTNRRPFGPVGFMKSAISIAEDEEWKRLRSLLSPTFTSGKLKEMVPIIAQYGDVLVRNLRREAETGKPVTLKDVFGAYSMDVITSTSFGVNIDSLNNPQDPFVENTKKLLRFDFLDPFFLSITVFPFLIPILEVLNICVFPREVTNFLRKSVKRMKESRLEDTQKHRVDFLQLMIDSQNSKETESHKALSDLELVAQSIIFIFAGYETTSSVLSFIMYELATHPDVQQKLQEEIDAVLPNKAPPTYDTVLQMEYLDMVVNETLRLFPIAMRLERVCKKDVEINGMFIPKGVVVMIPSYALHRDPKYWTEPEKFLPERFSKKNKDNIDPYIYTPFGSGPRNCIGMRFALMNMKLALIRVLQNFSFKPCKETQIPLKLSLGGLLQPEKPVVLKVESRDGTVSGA

Cytochrome P450 2C19 = Cytochrome P450 2C19 (Homo sapiens, UniProt P33261); experiment: Inhibition of CYP2C19 (unknown origin); format: ADME
Chain of Cytochrome P450 2C19 (P33261 whole entry): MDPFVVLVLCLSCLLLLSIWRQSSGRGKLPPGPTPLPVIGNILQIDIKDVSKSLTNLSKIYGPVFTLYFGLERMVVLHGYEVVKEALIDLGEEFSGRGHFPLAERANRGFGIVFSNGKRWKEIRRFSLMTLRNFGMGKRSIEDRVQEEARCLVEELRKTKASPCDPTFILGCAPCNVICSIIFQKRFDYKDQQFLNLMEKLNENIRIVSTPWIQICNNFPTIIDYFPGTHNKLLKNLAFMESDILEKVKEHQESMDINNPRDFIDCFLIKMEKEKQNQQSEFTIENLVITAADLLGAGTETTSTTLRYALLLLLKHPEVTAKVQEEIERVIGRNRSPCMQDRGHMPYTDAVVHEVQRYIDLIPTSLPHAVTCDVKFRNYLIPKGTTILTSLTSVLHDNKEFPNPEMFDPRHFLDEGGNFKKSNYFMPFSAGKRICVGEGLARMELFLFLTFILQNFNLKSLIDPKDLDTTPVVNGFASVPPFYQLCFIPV

[42] = Metabolic stability in microsomes (unknown origin); format: ADME, Microsome
Cytochrome P450 2C9 = Cytochrome P450 2C9 (Homo sapiens, UniProt P11712); experiment: Inhibition of CYP2C9 (unknown origin); format: ADME
Chain of Cytochrome P450 2C9 (P11712 whole entry): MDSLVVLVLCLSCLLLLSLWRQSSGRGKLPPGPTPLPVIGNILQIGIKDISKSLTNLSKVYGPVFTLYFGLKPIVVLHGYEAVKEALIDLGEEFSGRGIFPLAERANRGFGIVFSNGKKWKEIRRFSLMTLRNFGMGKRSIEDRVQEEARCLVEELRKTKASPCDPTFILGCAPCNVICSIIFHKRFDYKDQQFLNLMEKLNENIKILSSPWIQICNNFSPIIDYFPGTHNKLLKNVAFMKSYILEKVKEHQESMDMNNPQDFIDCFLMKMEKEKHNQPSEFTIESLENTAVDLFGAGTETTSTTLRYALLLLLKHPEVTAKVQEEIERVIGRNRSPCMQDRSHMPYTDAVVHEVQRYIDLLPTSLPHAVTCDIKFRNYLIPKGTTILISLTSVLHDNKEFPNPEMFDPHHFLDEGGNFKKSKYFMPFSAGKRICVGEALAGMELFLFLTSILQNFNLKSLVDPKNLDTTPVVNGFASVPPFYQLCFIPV

Cytochrome P450 2D6 = Cytochrome P450 2D6 (Homo sapiens, UniProt P10635); experiment: Inhibition of CYP2D6 (unknown origin); format: ADME
Chain of Cytochrome P450 2D6 (P10635 whole entry): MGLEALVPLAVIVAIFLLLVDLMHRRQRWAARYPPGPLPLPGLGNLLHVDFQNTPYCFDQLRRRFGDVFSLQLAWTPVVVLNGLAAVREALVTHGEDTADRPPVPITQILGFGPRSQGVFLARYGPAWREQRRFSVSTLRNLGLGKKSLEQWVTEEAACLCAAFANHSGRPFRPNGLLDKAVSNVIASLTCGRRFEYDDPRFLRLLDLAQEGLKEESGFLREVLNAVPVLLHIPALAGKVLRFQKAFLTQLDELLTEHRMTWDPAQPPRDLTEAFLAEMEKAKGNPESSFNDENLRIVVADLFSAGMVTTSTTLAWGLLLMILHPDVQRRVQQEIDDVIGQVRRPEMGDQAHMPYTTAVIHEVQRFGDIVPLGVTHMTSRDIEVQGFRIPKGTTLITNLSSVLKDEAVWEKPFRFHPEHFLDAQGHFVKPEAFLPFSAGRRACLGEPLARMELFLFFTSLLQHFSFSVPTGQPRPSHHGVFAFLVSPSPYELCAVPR

[43] = Permeability across MDCK cells expressing MDR1; format: ADME, cell-based, Canis lupus familiaris; details: dog, read-out: permeability
Rattus norvegicus [44] = experiment: Change in hearing threshold in Fischer 344 rat at 5 to 25 mg/kg/day administered via oral gavage for 12 days; format: ADME, organism-based; details: in vivo, 288 h
Outline: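 Fischer 344 rats given compound alone by oral gavage at 5 or 25 mg/kg/day for 12 days (n=3 per dose), vehicle PEG300:DMA:EtOH:H2O. ABR thresholds measured before dosing and after a 2-week recovery, under isoflurane anaesthesia in a sound-attenuating chamber.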

Plasma [45] = experiment: as §1; format: ADME, cell-free
Rattus norvegicus [46] = experiment: as §2; format: ADME, organism-based; details: in vivo
Plasma [47] = experiment: as §3; format: ADME, cell-free
Rattus norvegicus [48] = species on record: Rattus norvegicus; experiment: as §4; format: ADME; details: in vivo
[49] = aqueous medium, read-out: solubility

In the case of `CN1[C@@H]2CC[C@H]1c1c(sc(NC(=O)Nc3ccc(Cl)cc3)c1C(N)=O)C2`, the Activity (Escherichia coli [1]) is reported as “inactive”, the Activity (Pseudomonas aeruginosa [2]) is reported as “inactive” and the Activity (Pseudomonas aeruginosa [3]) is reported as “inactive”. For the same compound, the Activity (Pseudomonas aeruginosa [4]) was “inactive”, the Activity (Pseudomonas aeruginosa [5]) was “inactive” and the Activity [6] was “inactive”. For the same compound, the Activity (Pseudomonas aeruginosa [7]) was “inactive”, the Activity [8] was “inactive” and the Activity (Pseudomonas aeruginosa [9]) was “inactive”. The Activity [10] was “inactive”, the Activity (Pseudomonas aeruginosa [11]) was “inactive” and the Activity (Pseudomonas aeruginosa [12]) was “inactive”. For the same compound, the Activity (Pseudomonas aeruginosa [13]) was “inactive”, the Activity (Pseudomonas aeruginosa [14]) was “inactive” and the Activity (Rattus norvegicus [15]) was “Active”. The Activity (Rattus norvegicus [16]) was “Active”, the Activity (Pseudomonas aeruginosa [17]) was “inactive” and the Activity (Pseudomonas aeruginosa [18]) was “inactive”. For the same compound, the Activity (Pseudomonas aeruginosa [19]) was “inactive”, the Activity (Pseudomonas aeruginosa [20]) was “inactive” and the Activity (Escherichia coli [21]) was “inactive”. For the same compound, the Activity (Pseudomonas aeruginosa [22]) was “inactive”, the Activity (Pseudomonas aeruginosa [23]) was “inactive” and the Activity (Pseudomonas aeruginosa [24]) was “inactive”. For the same compound, the Activity [25] was “inactive”, the Activity (Pseudomonas aeruginosa [26]) was “inactive” and the Activity (Pseudomonas aeruginosa [27]) was “inactive”. The Activity (Pseudomonas aeruginosa [28]) was “inactive”.
Work on `NC(=O)c1c(NC(=O)Nc2ccc(Cl)cc2)sc2c1CCN(CCCNC(=O)CCc1c[nH]c3ccccc13)C2` yielded a solubility [29, 49] of 86 µM (≈ 49.8 µg/mL), an EC50 (Danio rerio [30]) of 0.1 µM and a fraction unbound [31] of 0.001. The IC50 (HepG2) was 17 µM, the bioavailability [32] was over 1% and the fraction unbound [33] was 0.001. The Drug metabolism [34] was “Metabolite_Detected”, the IC50 [35] was 20.1 µM and the Ratio [36] was 201. For the same compound, the Activity (Rattus norvegicus [37]) was “Non-Toxic” and the half-life [38] was 7.1 h.
In the case of `CCN1CCc2c(sc(NC(=O)Nc3ccc(Cl)cc3)c2C(N)=O)C1`, the Activity (Escherichia coli [1]) is reported as “inactive”, the Activity (Escherichia coli [21]) is reported as “inactive” and the Activity (Rattus norvegicus [39]) is reported as “Active”.
Compound `CN1[C@@H]2CC[C@H]1c1c(sc(NC(=O)Nc3ccc(Cl)cc3)c1C(N)=O)C2.Cl` has a solubility [29, 49] of 86 µM, a fraction unbound [40] of 0.1 and an EC50 (Danio rerio [30]) of 0.12 µM. For the same compound, the fraction unbound [31] was 0.093 to 0.11, the “%max” value (Danio rerio [41]) was 98% and the IC50 (HepG2) was over 300 µM. For the same compound, the IC50 (Cytochrome P450 3A4) was 46 µM, the IC50 (Cytochrome P450 2C19) was 58 µM and the Stability [42] was “Stable”. It also gave a bioavailability [32] of over 50%, a fraction unbound [33] of 0.099 to 0.14 and an IC50 (Cytochrome P450 2C9) of 60 µM. The IC50 (Cytochrome P450 2D6) was over 100 µM, the Drug metabolism [34] was “Metabolite_Notdetected” and the Ratio [36] was 47. For the same compound, the Activity (Rattus norvegicus [37]) was “Non-Toxic”, the Papp [43] was 5.2 ×10⁻⁶ cm/s and the half-life [38] was 7.8 h. The Activity (Rattus norvegicus [44]) was “Non-Toxic”.
`CCN1CCc2c(sc(NC(=O)Nc3ccc(Cl)cc3)c2C(N)=O)C1.Cl` gave an EC50 (Danio rerio [30]) of 3.12 µM, a PPB (Plasma [45]) of 95.9% and an IC50 (HepG2) of over 300 µM. For the same compound, the F (Rattus norvegicus [46]) was 46%, the PPB (Plasma [47]) was 94.1% and the Drug metabolism [34] was “Metabolite_Detected”. The IC50 [35] was 3.26 µM, the Activity (Rattus norvegicus [37]) was “Non-Toxic” and the “beta t1/2” value (Rattus norvegicus [48]) was 2.1 h.
`CC1(C)Cc2c(sc(NC(=O)Nc3ccc(Cl)cc3)c2C(N)=O)C(C)(C)N1.Cl` gave a solubility ([29]; buffer) of 13 µM, an EC50 (Danio rerio [30]) of 1.24 µM and a PPB (Plasma [45]) of 96.5%. For the same compound, the IC50 (HepG2) was over 300 µM, the “inhibition (INH)” value (Cytochrome P450 3A4; human) was “Not Active” and the “inhibition (INH)” value (Cytochrome P450 2C19; human) was “Not Active”. The F (Rattus norvegicus [46]) was 21%, the PPB (Plasma [47]) was 95.8% and the “inhibition (INH)” value (Cytochrome P450 2C9; human) was “Not Active”. The “inhibition (INH)” value (Cytochrome P450 2D6; human) was “Not Active”, the Drug metabolism [34] was “Metabolite_Notdetected” and the IC50 [35] was over 30 µM. The Ratio [36] was over 24, the Activity (Rattus norvegicus [37]) was “Non-Toxic” and the “beta t1/2” value (Rattus norvegicus [48]) was 6.2 h.
